Experimental data: ChEMBL document CHEMBL4229533, “Design and synthesis of novel 6-hydroxy-4-methoxy-3-methylbenzofuran-7-carboxamide derivatives as potent Mnks inhibitors by fragment-based drug design” (Bioorg Med Chem, 2018)

Assays:
[1] = target: T1, MAP kinase-interacting serine/threonine-protein kinase 2 (Homo sapiens, UniProt Q9HBH9); experiment: Inhibition of MNK2 (unknown origin) at 10 uM using S3 as substrate measured after 60 mins by HTRF assay relative to control
Method in brief: (§1)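 HTRF Ser/Thr KinEASE format. Mnk1 or Mnk2 enzyme (0.99 ng) incubated with compound for 60 min at room temperature with 1 μM substrate S3, 392 μM ATP, 10 mM MgCl₂ and 1 mM DTT in KinEASE enzymatic buffer. Stopped with SA-XL665 and STK antibody detection reagents; 615/665 nm signal ratio read. Single-concentration values are duplicate means; IC50 taken from inhibition curves.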
Target sequence in this assay (Q9HBH9 whole entry, looked up): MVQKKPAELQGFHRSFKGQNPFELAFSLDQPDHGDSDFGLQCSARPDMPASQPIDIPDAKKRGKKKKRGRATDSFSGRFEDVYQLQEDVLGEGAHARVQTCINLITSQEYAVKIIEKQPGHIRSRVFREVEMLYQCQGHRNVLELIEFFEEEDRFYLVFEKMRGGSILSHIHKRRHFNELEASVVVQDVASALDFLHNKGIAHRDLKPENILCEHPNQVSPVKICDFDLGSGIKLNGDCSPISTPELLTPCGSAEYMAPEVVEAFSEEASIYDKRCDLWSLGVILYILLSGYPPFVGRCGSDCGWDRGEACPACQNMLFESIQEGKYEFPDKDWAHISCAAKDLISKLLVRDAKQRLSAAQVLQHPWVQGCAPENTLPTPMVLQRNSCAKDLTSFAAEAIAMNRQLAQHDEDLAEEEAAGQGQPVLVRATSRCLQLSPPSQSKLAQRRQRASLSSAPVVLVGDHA

[2] = target: T1, MAP kinase-interacting serine/threonine-protein kinase 2; experiment: Inhibition of MNK2 (unknown origin) at 1 uM using S3 as substrate measured after 60 mins by HTRF assay relative to control; method in brief: as §1
Target sequence in this assay (Q9HBH9 whole entry, looked up): as above

MOLM-13 = experiment: Antiproliferative activity against human MOLM13 cells after 96 hrs by MTT assay; type: functional, cell-based; conditions: MOLM-13, 96 h
Method in brief: (§2)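 Cells seeded at 2,000 per well and grown 24 h at 37 °C in 5% CO₂. Compound added over a concentration range in triplicate wells, then incubated 96 h. MTT (2 mg/mL) added for 4 h, formazan taken up in DMSO, absorbance read at 570 nm. Inhibition calculated against untreated control. IC50 is the concentration giving half inhibition; mean of three independent experiments.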

THP-1 = experiment: Antiproliferative activity against human THP1 cells after 96 hrs by MTT assay; type: functional, cell-based; conditions: THP-1, 96 h; method in brief: as §2
HCT-116 [3] = experiment: Antiproliferative activity against human HCT116 cells after 96 hrs by MTT assay; type: functional, cell-based; conditions: HCT-116, 96 h; method in brief: as §2
[4] = target: MAP kinase-interacting serine/threonine-protein kinase 1 (Homo sapiens) (UniProt Q9BUB5); experiment: Inhibition of MNK1 (unknown origin) at 10 uM using S3 as substrate measured after 60 mins by HTRF assay relative to control; method in brief: as §1
[5] = target: MAP kinase-interacting serine/threonine-protein kinase 1 (Homo sapiens) (UniProt Q9BUB5); experiment: Inhibition of MNK1 (unknown origin) at 1 uM using S3 as substrate measured after 60 mins by HTRF assay relative to control; method in brief: as §1
[6] = target: MAP kinase-interacting serine/threonine-protein kinase 1 (Homo sapiens) (UniProt Q9BUB5); experiment: Inhibition of MNK1 (unknown origin) at 0.1 uM using S3 as substrate measured after 60 mins by HTRF assay relative to control; method in brief: as §1
[7] = target: T1, MAP kinase-interacting serine/threonine-protein kinase 2; experiment: Inhibition of MNK2 (unknown origin) using S3 as substrate measured after 60 mins by HTRF assay
Target sequence in this assay (Q9HBH9 whole entry): as the sequence (Q9HBH9 whole entry, looked up) above

[8] = target: MAP kinase-interacting serine/threonine-protein kinase 1/2 (Homo sapiens) (UniProt Q9HBH9+Q9BUB5); experiment: Inhibition of MNK1/MNK2 in human HCT116 cells assessed as reduction in eIF4E phosphorylation at Ser209 residue after 24 hrs by Western blot analysis; type: cell-based
Method in brief: (§3)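 HCT-116 cells exposed to compound at several concentrations in 0.5% DMSO, or DMSO alone, for 24 h. Cells were rinsed in ice-cold PBS and lysed in RIPA buffer (pH 8.0), 50 µg protein loaded. Run on 8% or 12% SDS-PAGE, transferred to nitrocellulose and checked for loading by Ponceau S. Blocked in 5% milk, probed overnight at 4°C for eIF4E, p-eIF4E and GAPDH, detected by ECL.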

HCT-116 [9] = experiment: Effect on eIF4E levels in human HCT116 cells at 1 to 4 times IC50 after 24 hrs by Western blot analysis; type: ADME, cell-based; conditions: hct-116, 24 h; method in brief: as §3

Sequence of MAP kinase-interacting serine/threonine-protein kinase 1 (Homo sapiens) (Q9BUB5 whole entry, looked up): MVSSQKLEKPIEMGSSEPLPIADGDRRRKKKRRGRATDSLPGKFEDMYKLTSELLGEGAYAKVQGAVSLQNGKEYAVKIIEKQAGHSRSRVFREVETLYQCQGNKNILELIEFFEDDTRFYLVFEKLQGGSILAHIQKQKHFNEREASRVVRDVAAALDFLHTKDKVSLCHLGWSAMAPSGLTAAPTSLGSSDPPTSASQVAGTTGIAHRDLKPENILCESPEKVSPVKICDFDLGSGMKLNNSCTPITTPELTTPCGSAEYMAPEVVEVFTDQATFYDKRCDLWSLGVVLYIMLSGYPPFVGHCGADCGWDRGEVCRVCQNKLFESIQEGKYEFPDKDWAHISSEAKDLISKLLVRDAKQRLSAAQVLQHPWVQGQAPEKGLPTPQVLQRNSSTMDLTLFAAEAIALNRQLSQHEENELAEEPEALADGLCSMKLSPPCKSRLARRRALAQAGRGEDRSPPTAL

Structure (SMILES) | inhibition [1] | inhibition [2] | further results
COc1cc(O)c(C(N)=O)c2oc(C(=O)NC3CCN(Cc4cccc(Cl)c4Cl)CC3)c(C)c12 | 21% | 18% | 
COc1cc(O)c(C(N)=O)c2oc(C(=O)NCC3CCN(C(=O)c4ccc(F)cc4)CC3)c(C)c12 | 23% | 16% | 
COc1cc(O)c(C(N)=O)c2oc(C(=O)NC3CCCC3)c(C)c12 | 22% | 6% | 
COc1cc(O)c(C(N)=O)c2oc(C(=O)NC3CCN(C(=O)c4ccc(C(F)(F)F)cc4)CC3)c(C)c12 | 29% | 26% | 
COc1cc(O)c(C(N)=O)c2oc(C(=O)NC3CCN(Cc4ccc(C)cc4)CC3)c(C)c12 | 40% | 27% | 
COc1cc(O)c(C(N)=O)c2oc(C(=O)NCC3CCN(Cc4ccc(Cl)c(Cl)c4)CC3)c(C)c12 | 38% | 21% | 
COc1cc(O)c(C(N)=O)c2oc(C(=O)NC3CCN(Cc4c(Cl)cccc4Cl)CC3)c(C)c12 | 27% | 1% | 
COc1cc(O)c(C(N)=O)c2oc(C(=O)NCC3CCN(Cc4cccc(C(F)(F)F)c4)CC3)c(C)c12 | 49% | 23% | 
CCOC(=O)c1oc2c(C(N)=O)c(O)cc(OC)c2c1C | 41% | 21% | 
Nc1ncnc2[nH]nc(Nc3ccc(F)cc3)c12 |  |  | IC50 (MOLM-13): 8.24 µM; IC50 (THP-1): 11.7 µM; IC50 (HCT-116 [3]): 10.2 µM
COc1cc(O)c(C(N)=O)c2oc(C(=O)NCC3CCN(Cc4ccc(F)cc4)CC3)c(C)c12 | 41% | 32% | 
COc1cc(O)c(C(N)=O)c2oc(C(=O)NC3CCN(Cc4ccc(Cl)cc4Cl)CC3)c(C)c12 | 0% | 0% | 
CCN1CCN(C(=O)c2oc3c(C(N)=O)c(O)cc(OC)c3c2C)CC1 | 79% | 36% | IC50 (MOLM-13): 13.5 µM; inhibition [4]: 30%; inhibition [5]: 7%; inhibition [6]: 3%; IC50 [7]: 1.16 µM; IC50 (THP-1): 18.8 µM; IC50 (HCT-116 [3]): 15.7 µM
COc1cc(O)c(C(N)=O)c2oc(C(=O)NC3CCN(Cc4ccc(F)cc4)CC3)c(C)c12 | 15% | 8% | 
Cc1c(C(=O)NC2CCN(Cc3cccc(C(F)(F)F)c3)CC2)oc2cc(O)ccc12 | 28% | 0% | 
COc1cc(OC)c2c(C)c(C(=O)NC3CCN(Cc4cccc(C(F)(F)F)c4)CC3)oc2c1C(N)=O | 29% | 2% | 
COc1cc(O)c(C(N)=O)c2oc(C(=O)NC3CCN(Cc4ccccc4F)CC3)c(C)c12 | 31% | 29% | 
COc1cc(O)c(C(N)=O)c2oc(C(=O)NCc3cccc(F)c3)c(C)c12 | 23% | 11% | 
COc1cc(O)c(C(N)=O)c2oc(C(=O)Nc3ccc(C)c(C(F)(F)F)c3)c(C)c12 | 57% | 75% | inhibition [4]: 23%; inhibition [5]: 23%; inhibition [6]: 12%; IC50 [7]: 3.55 µM; IC50 (THP-1): > 50 µM
COc1cc(O)c(C(N)=O)c2oc(C(=O)N3CCCCC3)c(C)c12 | 23% | 19% | 
COc1cc(O)c(C(N)=O)c2oc(C(=O)NC3CCN(Cc4ccncc4)CC3)c(C)c12 | 32% | 15% | 

Structure (SMILES) | inhibition [1] | inhibition [2] | further results
COc1ccc2c(C)c(C(=O)NC3CCN(Cc4cccc(C(F)(F)F)c4)CC3)oc2c1 | 27% | 0% | 
COc1cc(O)c(C(N)=O)c2oc(C(=O)NC3CCN(Cc4cccc(C(F)(F)F)c4)CC3)c(C)c12 | 90% | 85% | IC50 (MOLM-13): 3.15 µM; inhibition [4]: 59%; inhibition [5]: 41%; inhibition [6]: 20%; IC50 [7]: 0.273 µM; IC50 (THP-1): 6.3 µM; IC50 (HCT-116 [3]): 2.77 µM; inhibition [8]: Dose-dependent effect; Activity (HCT-116 [9]): Non-Toxic
COc1cc(OC)c2c(C)c(C(=O)NC3CCN(Cc4cccc(C(F)(F)F)c4)CC3)oc2c1 | 35% | 6% | 
COc1cc(O)c(C(N)=O)c2occ(C)c12 | 77% | 43% | IC50 (MOLM-13): 24.8 µM; inhibition [4]: 39%; inhibition [5]: 49%; inhibition [6]: 34%; IC50 [7]: 0.749 µM; IC50 (THP-1): 32.4 µM; IC50 (HCT-116 [3]): 26.1 µM
COc1cc(O)c(C(N)=O)c2oc(C(=O)NC3CCN(Cc4ccc(Cl)cc4)CC3)c(C)c12 | 45% | 29% | 
COc1cc(O)c(C(N)=O)c2oc(C(=O)NC3CCN(Cc4cc(Cl)ncn4)CC3)c(C)c12 | 11% | 0% | 
COc1cc(O)c(C(N)=O)c2oc(C(=O)Nc3ccc(F)c(C(F)(F)F)c3)c(C)c12 | 35% | 18% | 
COc1cc(O)c(C(N)=O)c2oc(C(=O)N(C)C)c(C)c12 | 45% | 24% | 
COc1cc(O)c(C(N)=O)c2oc(C(=O)Nc3ccccc3)c(C)c12 | 0% | 0% | 
COc1cc(O)c(C(N)=O)c2oc(C(=O)NC3CCCCC3)c(C)c12 | 28% | 20% | 
COc1cc(O)c(C(N)=O)c2oc(C(=O)NCCN(C)C)c(C)c12 | 24% | 19% | 
Cc1c(C(=O)NC2CCN(Cc3cccc(C(F)(F)F)c3)CC2)oc2c(C(N)=O)c(O)cc(O)c12 | 34% | 1% | 
COc1cc(O)c(C(N)=O)c2oc(C(=O)N3CCN(c4ccc(F)cc4)CC3)c(C)c12 | 10% | 5% | 
COc1cc(O)c(C(N)=O)c2oc(C(=O)N3CCOCC3)c(C)c12 | 24% | 12% | 
COc1cc(O)c(C(N)=O)c2oc(C(=O)N(C)Cc3ccccc3)c(C)c12 | 0% | 0% | 
COc1cc(O)c(C(N)=O)c2oc(C(=O)NC3CCN(Cc4ccc(C(F)(F)F)cc4)CC3)c(C)c12 | 43% | 24% | 
CNC(=O)c1oc2c(C(N)=O)c(O)cc(OC)c2c1C | 73% | 66% | inhibition [4]: 39%; inhibition [5]: 26%; inhibition [6]: 11%; IC50 [7]: 1.45 µM; IC50 (THP-1): > 50 µM
COc1cc(O)c(C(N)=O)c2oc(C(=O)NCc3ccccc3)c(C)c12 | 28% | 24% | 
COc1cc(O)c(C(N)=O)c2oc(C(=O)N3CCN(c4cccc(C(F)(F)F)c4)CC3)c(C)c12 | 61% | 28% | 
COc1cc(O)c(C(N)=O)c2oc(C(=O)N3CCN(c4ccccc4)CC3)c(C)c12 | 15% | 8% | 
